Data as given in ChEMBL document CHEMBL5532695, “4-Trifluoromethyl bithiazoles as broad-spectrum antimicrobial agents for virus-related bacterial infections or co-infections” (RSC Med Chem, 2024).

tested on: Staphylococcus aureus; test: Bactericidal activity against methicillin-resistant Staphylococcus aureus ATCC 43300 assessed as reduction in microbial growth measured after 18 hrs by CLSI based broth microdilution method; type: functional; settings: not given; call rule not given here

SMILES	MBC [µg/mL]
CC(C)(C)C(=O)Nc1nc(C(F)(F)F)c(-c2csc(Nc3cccc(C(F)(F)F)n3)n2)s1	> 64

tested on: not listed separately; test: Cytotoxicity against african green monkey Vero E6 cells assessed as reduction in cell viability by MTT assay; type: toxicity, cell-based; settings: chlorocebus sabaeus, Vero E6 cells (Vero C1008)
Method in brief: (§1)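 MTT viability on HeLa or VeroE6 cells, run in parallel with the antiviral assays. CC50 from variable-slope sigmoidal dose–response regression.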

SMILES	CC50 [µM]
CC(C)(C)C(=O)Nc1nc(C(F)(F)F)c(-c2csc(Nc3cccc(C(F)(F)F)n3)n2)s1	46

tested on: enterovirus D68; test: microbe, parasite or virus in culture; settings: Enterovirus D, HeLa, 48 h

SMILES	IC50 [µM]
CC(C)(C)C(=O)Nc1nc(C(F)(F)F)c(-c2csc(Nc3cccc(C(F)(F)F)n3)n2)s1	6.74

tested on: Streptococcus pyogenes; test: Antibacterial activity against Streptococcus pyogenes ATCC 12344 assessed as reduction in microbial growth measured after 18 hrs by CLSI based broth microdilution method; type: functional; settings: not given
Method in brief: (§2)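 MIC by CLSI broth microdilution in Mueller–Hinton medium, triplicate. Inoculum 5 × 10^4 CFU per well. Compounds taken up in DMSO (50 mg mL−1 stock) and diluted in medium. Read after 18 h at 35 ± 2 °C.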

SMILES	MIC [µg/mL]
CC(C)(C)C(=O)Nc1nc(C(F)(F)F)c(-c2csc(Nc3cccc(C(F)(F)F)n3)n2)s1	8

tested on: Acinetobacter baumannii; test: Synergistic antibacterial activity against Acinetobacter baumannii ATCC 17978 incubated for 18 to 24 hrs in presence of colistin by broth microdilution method; type: functional; settings: time 18-24 hrs

SMILES	MAC [µg/mL]
CC(C)(C)C(=O)Nc1nc(C(F)(F)F)c(-c2csc(Nc3cccc(C(F)(F)F)n3)n2)s1	4

tested on: Staphylococcus epidermidis; test: Antibacterial activity against linezolid-resistant Staphylococcus epidermidis SI-1266 assessed as reduction in microbial growth measured after 18 hrs by CLSI based broth microdilution method; type: functional; settings: not given
Method in brief: (§3)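 Gram-positive clinical isolates; compounds dissolved in DMSO (50 mg mL−1 stock) and diluted in medium; MIC by CLSI broth microdilution in Mueller–Hinton medium, inoculum 5 × 10^4 CFU per well, read after 18 h at 35 ± 2 °C; triplicate.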

SMILES	MIC [µg/mL]
CC(C)(C)C(=O)Nc1nc(C(F)(F)F)c(-c2csc(Nc3cccc(C(F)(F)F)n3)n2)s1	> 64

tested on: Klebsiella pneumoniae; test: Synergistic antibacterial activity against Klebsiella pneumoniae ATCC 13833 incubated for 18 to 24 hrs in presence of colistin by broth microdilution method; type: functional; settings: time 18-24 hrs

SMILES	MAC [µg/mL]
CC(C)(C)C(=O)Nc1nc(C(F)(F)F)c(-c2csc(Nc3cccc(C(F)(F)F)n3)n2)s1	2

tested on: Acinetobacter baumannii; test: Synergistic antibacterial activity against colistin/carbapenem resistant MDR Acinetobacter baumannii N50 incubated for 18 to 24 hrs in presence of colistin by broth microdilution method; type: functional; settings: time 18-24 hrs
Method in brief: (§4)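 Minimum antibacterial concentration (MAC) by broth microdilution in Mueller–Hinton medium with a fixed subinhibitory colistin concentration of 2 μg mL−1 against colistin-resistant Gram-negative clinical isolates; inoculum 5 × 10^4 CFU per well, 35 ± 2 °C; triplicate.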

SMILES	MAC [µg/mL]
CC(C)(C)C(=O)Nc1nc(C(F)(F)F)c(-c2csc(Nc3cccc(C(F)(F)F)n3)n2)s1	0.06

tested on: Enterococcus faecium; test: Antibacterial activity against Vancomycin resistant Enterococcus faecium SI-1831 assessed as reduction in microbial growth measured after 18 hrs by CLSI based broth microdilution method; type: functional; settings: not given; method in brief: as §3

SMILES	MIC [µg/mL]
CC(C)(C)C(=O)Nc1nc(C(F)(F)F)c(-c2csc(Nc3cccc(C(F)(F)F)n3)n2)s1	> 64

tested on: Streptococcus pyogenes; test: Bactericidal activity against Streptococcus pyogenes ATCC 12344 assessed as reduction in microbial growth measured after 18 hrs by CLSI based broth microdilution method; type: functional; settings: not given
Method in brief: (§5)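 MBC by CLSI broth microdilution in Mueller–Hinton medium, triplicate. Inoculum 5 × 10^4 CFU per well. Read after 18 h at 35 ± 2 °C.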

SMILES	MBC [µg/mL]
CC(C)(C)C(=O)Nc1nc(C(F)(F)F)c(-c2csc(Nc3cccc(C(F)(F)F)n3)n2)s1	8

tested on: not listed separately; test: Cytotoxicity against human HeLa cells assessed as reduction in cell viability by MTT assay; type: toxicity, cell-based; settings: not given; method in brief: as §1

SMILES	CC50 [µM]
CC(C)(C)C(=O)Nc1nc(C(F)(F)F)c(-c2csc(Nc3cccc(C(F)(F)F)n3)n2)s1	31.8

tested on: Escherichia coli; test: Synergistic antibacterial activity against Escherichia coli CCUGT incubated for 18 to 24 hrs in presence of colistin by broth microdilution method; type: functional; settings: time 18-24 hrs

SMILES	MAC [µg/mL]
CC(C)(C)C(=O)Nc1nc(C(F)(F)F)c(-c2csc(Nc3cccc(C(F)(F)F)n3)n2)s1	2

tested on: Escherichia coli; test: Synergistic antibacterial activity against colistin resistant mcr-positive Escherichia coli SI-63 incubated for 18 to 24 hrs in presence of colistin by broth microdilution method; type: functional; settings: time 18-24 hrs; method in brief: as §4

SMILES	MAC [µg/mL]
CC(C)(C)C(=O)Nc1nc(C(F)(F)F)c(-c2csc(Nc3cccc(C(F)(F)F)n3)n2)s1	1

tested on: Staphylococcus aureus; test: Antibacterial activity against methicillin-resistant Staphylococcus aureus ATCC 43300 assessed as reduction in microbial growth measured after 18 hrs by CLSI based broth microdilution method; type: functional; settings: not given; method in brief: as §3

SMILES	MIC [µg/mL]
CC(C)(C)C(=O)Nc1nc(C(F)(F)F)c(-c2csc(Nc3cccc(C(F)(F)F)n3)n2)s1	16

tested on: Enterococcus faecalis; test: Bactericidal activity against Enterococcus faecalis ATCC 29212 assessed as reduction in microbial growth measured after 18 hrs by CLSI based broth microdilution method; type: functional; settings: not given; method in brief: as §5

SMILES	MBC [µg/mL]
CC(C)(C)C(=O)Nc1nc(C(F)(F)F)c(-c2csc(Nc3cccc(C(F)(F)F)n3)n2)s1	16

tested on: Enterococcus faecalis; test: Antibacterial activity against Enterococcus faecalis ATCC 29212 assessed as reduction in microbial growth measured after 18 hrs by CLSI based broth microdilution method; type: functional; settings: not given; method in brief: as §2

SMILES	MIC [µg/mL]
CC(C)(C)C(=O)Nc1nc(C(F)(F)F)c(-c2csc(Nc3cccc(C(F)(F)F)n3)n2)s1	8

tested on: Staphylococcus epidermidis; test: Bactericidal activity against linezolid-resistant Staphylococcus epidermidis SI-1266 assessed as reduction in microbial growth measured after 18 hrs by CLSI based broth microdilution method; type: functional; settings: not given

SMILES	MBC [µg/mL]
CC(C)(C)C(=O)Nc1nc(C(F)(F)F)c(-c2csc(Nc3cccc(C(F)(F)F)n3)n2)s1	> 64

tested on: rhinovirus A16; test: microbe, parasite or virus in culture; settings: Rhinovirus A, HeLa, 48 h

SMILES	IC50 [µM]
CC(C)(C)C(=O)Nc1nc(C(F)(F)F)c(-c2csc(Nc3cccc(C(F)(F)F)n3)n2)s1	9.02

tested on: Staphylococcus haemolyticus; test: Antibacterial activity against oxacillin-resistant Staphylococcus haemolyticus SI-6/2011 assessed as reduction in microbial growth measured after 18 hrs by CLSI based broth microdilution method; type: functional; settings: not given; method in brief: as §3

SMILES	MIC [µg/mL]
CC(C)(C)C(=O)Nc1nc(C(F)(F)F)c(-c2csc(Nc3cccc(C(F)(F)F)n3)n2)s1	> 64

tested on: Staphylococcus haemolyticus; test: Bactericidal activity against oxacillin-resistant Staphylococcus haemolyticus SI-6/2011 assessed as reduction in microbial growth measured after 18 hrs by CLSI based broth microdilution method; type: functional; settings: not given

SMILES	MBC [µg/mL]
CC(C)(C)C(=O)Nc1nc(C(F)(F)F)c(-c2csc(Nc3cccc(C(F)(F)F)n3)n2)s1	> 64

molecular target: Phosphatidylinositol 4-kinase beta (Homo sapiens, UniProt Q9UBF8); test: Inhibition of recombinant full length his tagged PI4KB (unknown origin) incubated for 10 mins in presence of ATP by ADP-glo kinase assay; settings: not given
Sequence (Q9UBF8 whole entry): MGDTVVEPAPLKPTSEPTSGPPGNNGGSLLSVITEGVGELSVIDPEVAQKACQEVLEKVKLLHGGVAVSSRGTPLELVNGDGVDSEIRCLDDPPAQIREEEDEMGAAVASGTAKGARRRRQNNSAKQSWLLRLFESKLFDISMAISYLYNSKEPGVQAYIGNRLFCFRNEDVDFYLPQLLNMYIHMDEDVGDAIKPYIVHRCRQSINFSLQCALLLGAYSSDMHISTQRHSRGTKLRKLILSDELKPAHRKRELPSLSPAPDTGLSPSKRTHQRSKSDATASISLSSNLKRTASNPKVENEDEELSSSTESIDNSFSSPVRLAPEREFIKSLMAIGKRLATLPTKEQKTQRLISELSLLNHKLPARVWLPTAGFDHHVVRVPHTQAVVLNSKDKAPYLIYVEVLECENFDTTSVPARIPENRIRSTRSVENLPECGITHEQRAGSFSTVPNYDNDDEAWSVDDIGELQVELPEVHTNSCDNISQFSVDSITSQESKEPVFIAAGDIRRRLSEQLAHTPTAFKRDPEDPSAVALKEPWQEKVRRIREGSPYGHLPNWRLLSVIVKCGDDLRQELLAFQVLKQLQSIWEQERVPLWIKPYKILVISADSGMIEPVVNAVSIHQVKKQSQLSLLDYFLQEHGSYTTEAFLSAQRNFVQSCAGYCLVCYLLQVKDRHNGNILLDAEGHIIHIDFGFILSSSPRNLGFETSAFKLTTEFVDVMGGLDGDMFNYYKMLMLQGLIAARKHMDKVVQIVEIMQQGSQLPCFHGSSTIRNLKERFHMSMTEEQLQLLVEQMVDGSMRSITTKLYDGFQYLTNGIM

SMILES	IC50
CC(C)(C)C(=O)Nc1nc(C(F)(F)F)c(-c2csc(Nc3cccc(C(F)(F)F)n3)n2)s1	Not Active

tested on: Staphylococcus warneri; test: Bactericidal activity against oxacillin-resistant Staphylococcus warneri SI-5/2011 assessed as reduction in microbial growth measured after 18 hrs by CLSI based broth microdilution method; type: functional; settings: not given

SMILES	MBC [µg/mL]
CC(C)(C)C(=O)Nc1nc(C(F)(F)F)c(-c2csc(Nc3cccc(C(F)(F)F)n3)n2)s1	> 64

tested on: Staphylococcus warneri; test: Antibacterial activity against oxacillin-resistant Staphylococcus warneri SI-5/2011 assessed as reduction in microbial growth measured after 18 hrs by CLSI based broth microdilution method; type: functional; settings: not given; method in brief: as §3

SMILES	MIC [µg/mL]
CC(C)(C)C(=O)Nc1nc(C(F)(F)F)c(-c2csc(Nc3cccc(C(F)(F)F)n3)n2)s1	> 64

tested on: Staphylococcus aureus; test: Bactericidal activity against Staphylococcus aureus ATCC 25923 assessed as reduction in microbial growth measured after 18 hrs by CLSI based broth microdilution method; type: functional; settings: not given; method in brief: as §5

SMILES	MBC [µg/mL]
CC(C)(C)C(=O)Nc1nc(C(F)(F)F)c(-c2csc(Nc3cccc(C(F)(F)F)n3)n2)s1	> 32

tested on: Enterococcus faecium; test: Bactericidal activity against Vancomycin resistant Enterococcus faecium SI-3856B assessed as reduction in microbial growth measured after 18 hrs by CLSI based broth microdilution method; type: functional; settings: not given

SMILES	MBC [µg/mL]
CC(C)(C)C(=O)Nc1nc(C(F)(F)F)c(-c2csc(Nc3cccc(C(F)(F)F)n3)n2)s1	> 64

tested on: Staphylococcus aureus; test: Antibacterial activity against Staphylococcus aureus ATCC 25923 assessed as reduction in microbial growth measured after 18 hrs by CLSI based broth microdilution method; type: functional; settings: not given; method in brief: as §2

SMILES	MIC [µg/mL]
CC(C)(C)C(=O)Nc1nc(C(F)(F)F)c(-c2csc(Nc3cccc(C(F)(F)F)n3)n2)s1	32

tested on: Bacillus subtilis; test: Bactericidal activity against Bacillus subtilis ATCC 6633 assessed as reduction in microbial growth measured after 18 hrs by CLSI based broth microdilution method; type: functional; settings: not given; method in brief: as §5

SMILES	MBC [µg/mL]
CC(C)(C)C(=O)Nc1nc(C(F)(F)F)c(-c2csc(Nc3cccc(C(F)(F)F)n3)n2)s1	16

tested on: Zika virus; test: microbe, parasite or virus in culture; settings: Vero C1008, 72 h

SMILES	IC50 [µM]
CC(C)(C)C(=O)Nc1nc(C(F)(F)F)c(-c2csc(Nc3cccc(C(F)(F)F)n3)n2)s1	6.9

tested on: Enterococcus faecium; test: Antibacterial activity against Vancomycin/teicoplanin resistant Enterococcus faecium SI-759 assessed as reduction in microbial growth measured after 18 hrs by CLSI based broth microdilution method; type: functional; settings: not given; method in brief: as §3

SMILES	MIC [µg/mL]
CC(C)(C)C(=O)Nc1nc(C(F)(F)F)c(-c2csc(Nc3cccc(C(F)(F)F)n3)n2)s1	64

tested on: Enterococcus faecium; test: Antibacterial activity against Vancomycin resistant Enterococcus faecium SI-3856B assessed as reduction in microbial growth measured after 18 hrs by CLSI based broth microdilution method; type: functional; settings: not given; method in brief: as §3

SMILES	MIC [µg/mL]
CC(C)(C)C(=O)Nc1nc(C(F)(F)F)c(-c2csc(Nc3cccc(C(F)(F)F)n3)n2)s1	> 64

tested on: Enterococcus faecium; test: Bactericidal activity against Vancomycin/teicoplanin resistant Enterococcus faecium SI-759 assessed as reduction in microbial growth measured after 18 hrs by CLSI based broth microdilution method; type: functional; settings: not given

SMILES	MBC [µg/mL]
CC(C)(C)C(=O)Nc1nc(C(F)(F)F)c(-c2csc(Nc3cccc(C(F)(F)F)n3)n2)s1	> 64

tested on: Bacillus subtilis; test: Antibacterial activity against Bacillus subtilis ATCC 6633 assessed as reduction in microbial growth measured after 18 hrs by CLSI based broth microdilution method; type: functional; settings: not given; method in brief: as §2

SMILES	MIC [µg/mL]
CC(C)(C)C(=O)Nc1nc(C(F)(F)F)c(-c2csc(Nc3cccc(C(F)(F)F)n3)n2)s1	8

tested on: Enterococcus faecium; test: Bactericidal activity against Vancomycin resistant Enterococcus faecium SI-1831 assessed as reduction in microbial growth measured after 18 hrs by CLSI based broth microdilution method; type: functional; settings: not given

SMILES	MBC [µg/mL]
CC(C)(C)C(=O)Nc1nc(C(F)(F)F)c(-c2csc(Nc3cccc(C(F)(F)F)n3)n2)s1	> 64

tested on: Pseudomonas aeruginosa; test: Synergistic antibacterial activity against Pseudomonas aeruginosa ATCC 27853 incubated for 18 to 24 hrs in presence of colistin by broth microdilution method; type: functional; settings: time 18-24 hrs

SMILES	MAC [µg/mL]
CC(C)(C)C(=O)Nc1nc(C(F)(F)F)c(-c2csc(Nc3cccc(C(F)(F)F)n3)n2)s1	>64

tested on: Pseudomonas aeruginosa; test: Synergistic antibacterial activity against colistin resistant MDR Pseudomonas aeruginosa SI-270 incubated for 18 to 24 hrs in presence of colistin by broth microdilution method; type: functional; settings: time 18-24 hrs; method in brief: as §4

SMILES	MAC [µg/mL]
CC(C)(C)C(=O)Nc1nc(C(F)(F)F)c(-c2csc(Nc3cccc(C(F)(F)F)n3)n2)s1	64
